Compound activity (PubChem BioAssay)
Most compounds without a hit are left out; they make up all but 2.3% or so of the library.
Arr AP2 block: human beta-arrestin and AP2 interaction inhibition; FITC-arrestin peptide / GST-AP2 beads, flow cytometry; AP2 beta2 appendage carries R879A mutation; inhibition, % at 10 µM; 340,000 tested, 0.31% active;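 active = inhibition above a set limit, near 3 SD of compounds lacking own fluorescence, cut at about 54% in these data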;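 also: plate controls were DMSO wells for no effect and 5 µM unlabelled arrestin peptide for full effect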
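Measured by: flow cytometry, FL1 (488/535 nm); Material: AP2 appendage R879A on GSH beads; Evaluation: percent response; Timing: pre-incubation 12 min, peptide binding 1 h, room temperature; Also added: 50 nM FITC-arrestin peptide; Medium: PBS with 0.05% Tween 20 and 0.1% BSA.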
PAX8 reporter: PAX8 transcriptional activity inhibition. RMG-I TPO-luciferase reporter, SteadyGlo, 24 h. inhibition, % at 12.6 µM. 360,000 tested, 1.2% active;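 active = mean replicate inhibition at least 60% with every replicate also reaching 60%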;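 also: luciferase light reporting Pax8 driven TPO promoter activity; plate controls were median of neutral control wells for no effect and mitoxantrone controls for full effect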
N-glyco inh: N-linked glycosylation inhibition. D54 ERlucT glycosylation luciferase reporter, 24 h; percent of 100 nM tunicamycin response. reporter increase, % at 12.5 µM. 360,000 tested, 0.23% active. AID 588692;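 active = mean luciferase reporter signal, scaled so untreated is 0 and the glycosylation-blocking control 100, at or above a set limit in every replicate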;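 also: luciferase carries N-glycosylation sites so blocking glycosylation raises the light; 0% = median of neutral control wells and 100% = median of 100 nM tunicamycin wells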
HIV Env fusion: blocks HIV Env-driven cell-cell fusion; HeLa-JRFL Env/CEM21 cell fusion, luciferase; inhibition, % at 12.3 µM; 360,000 tested, 1.1% active; AID 651610;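 active = mean replicate inhibition score of at least 50 and every replicate individually at or above 50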;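 also: 0% = plate neutral controls and 100% = maraviroc near 300 nM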
Rtt109 HAT inh: blocks Candida albicans Rtt109/Vps75 acetyltransferase activity; Q5AAJ8; purified Rtt109/Vps75, ThioGlo CoA-SH fluorescence, 4 h; inhibition, % at 34.9 µM; 330,000 tested, 0.16% active; AID 540336;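 active = inhibition of at least 50% in every replicate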
Target sequence (Q5AAJ8 whole entry, looked up): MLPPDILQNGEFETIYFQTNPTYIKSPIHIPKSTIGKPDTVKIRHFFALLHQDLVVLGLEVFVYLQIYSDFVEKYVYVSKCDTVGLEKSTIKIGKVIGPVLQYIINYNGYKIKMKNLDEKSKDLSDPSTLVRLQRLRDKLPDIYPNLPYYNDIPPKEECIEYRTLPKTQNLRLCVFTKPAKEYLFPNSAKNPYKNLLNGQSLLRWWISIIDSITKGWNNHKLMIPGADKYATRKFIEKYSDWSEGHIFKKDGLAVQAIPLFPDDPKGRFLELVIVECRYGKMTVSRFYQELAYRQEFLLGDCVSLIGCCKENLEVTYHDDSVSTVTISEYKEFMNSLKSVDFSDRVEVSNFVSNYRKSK
PfHsp90 set2: growth inhibition of yeast expressing Plasmodium Hsp90; S. cerevisiae expressing PfHsp90, BacTiter-Glo ATP, 48 h; yeast lacking PDR1 and PDR3 efflux regulators; 310,000 tested, 0.32% active; AID 504621; inhibition, % at 9.4 µM;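 active = every replicate shows inhibition above about 80%, whatever the replicate mean, limit read from the data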;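 also: 0% = DMSO neutral controls and 100% = 20 µM radicicol positive controls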
Numbers without * were called inactive; x = no result given; [ ] = dose if it differs, or a comment.

SMILES | Arr AP2 block | PAX8 reporter | N-glyco inh | HIV Env fusion | Rtt109 HAT inh | PfHsp90 set2
O=C(NCc1nnnn1-c1ccc(F)cc1)c1ccc([N+](=O)[O-])o1 | -12 | 70* | 10 | -33 | -18 | x
C[C@@H]1CN([C@@H](C)CO)C(=O)Cc2cc(NS(=O)(=O)c3ccc(F)cc3)ccc2O[C@H]1CN(C)C(=O)Nc1ccccc1 | x | x | x | 1[16.7 µM] | x | x
C[C@H]1CN([C@@H](C)CO)C(=O)Cc2cc(N(C)C)ccc2O[C@@H]1CN(C)C(=O)Nc1cccc2ccccc12 | x | 4 | x | 1[16.7 µM] | x | x
COc1cc(OC)cc(C(=O)NCC(=O)OCC(=O)c2cc(C)n(Cc3ccco3)c2C)c1 | -7 | 92* | 1 | -4 | 5 | 17
CC(C)CN1CCN(C(=O)COC(=O)c2ccc(S(C)(=O)=O)c([N+](=O)[O-])c2)CC1 | x | 112* | -12 | 33 | x | x
CC(=O)Nc1ccc2c(c1)C(=O)N(C)[C@H]1CC[C@H](CC(=O)Nc3cccc(C(C)C)c3)O[C@@H]1CO2 | x | 23 | x | x | x | x
Cc1cc([N+](=O)[O-])nn1Cc1ccc(C(=O)N/N=C/c2ccc(O)cc2O)cc1 | -2 | 63* | -3 | 25 | -1 | 21
COC(=O)C[C@@H]1C=C[C@H](NS(=O)(=O)c2ccc(OC)cc2)[C@@H](CO)O1 | x | 0 | x | -2[16.7 µM] | x | x
C[C@H]1Cn2cnc(C(=O)N3CCN(c4ccccc4)CC3)c2C(=O)N1 | x | -1 | x | 88* | x | x
CCC(=O)Nc1c(C)nn(-c2ccc(C)c(C)c2)c1C | 8 | -9 | -2 | -7 | x | 8
O=C(C[C@H]1CC[C@@H]2[C@H](COC[C@@H](O)CN2Cc2ccccc2)O1)NCc1ccccc1Cl | x | 0 | x | x | x | x
CO[C@H](CN(C)S(=O)(=O)c1ccc(Cl)cc1)[C@H](C)CN([C@@H](C)CO)S(=O)(=O)c1cccc(Cl)c1 | x | -8 | x | 61*[16.7 µM] | x | x
N#C/C(=C\c1cccc(Oc2ccccc2)c1)C(=O)N1CCOCC1 | -6 | -3 | 2 | 8 | 8 | 100*
CCOC(=O)c1cnc2c(C)cc(C)cc2c1NCCCN1CCOCC1 | -4 | 3 | 29* | 1 | 4 | 3
O=C(C[C@@H]1C[C@H]2c3cc(NC(=O)Nc4ccc(C(F)(F)F)cc4)ccc3O[C@H]2[C@@H](CO)O1)NC1CCCCC1 | x | -12 | x | -1[16.7 µM] | x | x
C[C@@]12C(=O)N(c3cccc(F)c3)C(=O)N1[C@H](c1ccc(Cl)cc1)[C@@H]1C(=O)N(C3CCCCC3)C(=O)[C@@H]12 | 32 | 4 | 0 | 1 | 3 | -2
CO[C@@H]1CN(C)C(=O)c2ccc(NC(=O)NC(C)C)cc2OC[C@@H](C)N(C(=O)NC(C)C)C[C@@H]1C | x | x | x | -2[16.7 µM] | x | x
COc1cccc(NC(=O)CSc2nnc(Cc3cccs3)n2-c2ccc(C)cc2)c1 | 23 | x | -1 | 84* | 16 | -27
O=C(c1ccncc1)N1C[C@@H]2[C@H](c3ccccc31)[C@H](CO)N2C(=O)Nc1ccccc1Cl | x | -12 | x | x | x | x
CCN1C/C(=C\c2cccc([N+](=O)[O-])c2)C(=O)/C(=C/c2cccc([N+](=O)[O-])c2)C1 | 0 | 55 | -23 | x | -4 | 95*
C[C@H](CO)N1C[C@H](C)[C@@H](CN(C)Cc2ccc(C(F)(F)F)cc2)Oc2ccc(NS(=O)(=O)c3ccccc3)cc2CC1=O | x | 76* | x | x | x | x
CN(CC(=O)NC(=O)Nc1ccccc1F)Cc1ccccc1F | -6 | -100 | 1 | 66* | 2 | -8
O=C(/C=C/Nc1ccccc1)c1ccccc1 | 2 | x | -19 | x | 4 | -13
O=C(CSC1=NCCN1)Nc1ccccc1[N+](=O)[O-] | 5 | 26 | 1 | -5 | 0 | x
Cc1cc(/C=c2\sc3nc4ccccc4n3c2=O)c(C)n1-c1ccc(C(=O)O)cc1 | -7 | -3 | 0 | -2 | 15 | 112*
SMILES | Arr AP2 block | PAX8 reporter | N-glyco inh | HIV Env fusion | Rtt109 HAT inh | PfHsp90 set2
COC(=O)c1ccccc1NC(=O)Nc1cnccn1 | 7 | x | -1 | -80 | 1 | 19
CC(C)(C)OC(=O)NCC12C=CC(O1)C1C(=O)N(Cc3ccccc3)C(=O)C12 (stereo not drawn) | -2 | x | 0 | x | -2 | 50
Cc1ccc(S(=O)(=O)N2C[C@H]3n4c(=O)ccc(=O)n4C[C@H](OC(=O)NCC4CCCCC4)[C@@]3(O)C2)cc1 | x | 73* | 4 | 25 | x | x
CCC(=O)N(C)C[C@H]1Oc2cc(C#Cc3ccncc3)ccc2S(=O)(=O)N([C@@H](C)CO)C[C@H]1C | x | x | x | -32[16.7 µM] | x | x
CC(C)CC#Cc1ccc2c(c1)O[C@H](CN(C)S(=O)(=O)c1ccc(F)cc1)[C@H](C)CN([C@H](C)CO)S2(=O)=O | x | 99* | x | 45[16.7 µM] | x | x
COc1ccc(S(=O)(=O)N[C@@H]2CC[C@@H](CC(=O)NCCc3ccncc3)O[C@@H]2CO)cc1 | x | -17 | x | 58*[16.7 µM] | x | x
CC(=O)Nc1ccc(NC(=O)COC(=O)c2c3c(nc4ccccc24)CCN(Cc2ccccc2)C3)cc1 | -10 | 56 | -5 | -5 | 0 | -7
Cc1ccc(S(=O)(=O)N[C@@H]2CC[C@@H](CC(=O)O)O[C@H]2CO)cc1 | x | -6 | x | 10[16.7 µM] | x | x
CCCNC(=O)c1cc(-c2ccco2)on1 | -3 | x | 81* | -343 | -5 | x
CCc1nc2c(OCc3ccc(C(F)(F)F)cc3)cccn2c1N(C)C(=O)c1ccco1 | x | 14 | -2 | 57* | x | x
O=[N+]([O-])c1cccc(S(=O)(=O)[N-]c2nc3ccccc3nc2-n2cc[n+](Cc3ccccc3)c2)c1 | 0 | 12 | 10 | 13 | 15 | -14
COc1ccc2c3c(n(C)c2c1)[C@H](CO)N(S(C)(=O)=O)CC31CCN(Cc2cccnc2)CC1 | x | -30 | x | x | x | x
Cc1c(C(=O)NCCSCc2cccc(C(F)(F)F)c2)cnn1-c1ccc(Cl)cc1 | -14 | 6 | -3 | 26 | 0 | 84*
Cc1ccc(CNC(=O)c2ccc(Cn3nc(C)c(Cl)c3C)o2)cc1 | 2 | x | -4 | x | 5 | 109*
Cc1ccc2nc(C)cc(Nc3ccc4c(c3)OCCO4)c2c1 | 20 | -34 | -1 | -43 | -3 | 15
O=C(O)C[C@@H]1C=C[C@H](NC(=O)Nc2cc(F)ccc2F)[C@H](CO)O1 | x | -6 | x | -12[16.7 µM] | x | x
Nc1c(C(=O)Nc2ccc3c(c2)OCCO3)nnn1Cc1cccc(Cl)c1 | -4 | -165 | -2 | x | -9 | x
C[C@H]1CN([C@@H](C)CO)C(=O)c2c(c3ccccc3n2C)-c2ccccc2CO[C@@H]1CN(C)S(=O)(=O)c1ccsc1 | x | 92* | x | 39[16.7 µM] | x | x
